The text below walks through data of ChEMBL document CHEMBL6134795, “Mannich reaction mediated derivatization of chromones and their biological evaluations as putative multipotent ligands for the treatment of Alzheimer's disease” (RSC Med Chem, 2024).

The target of series [1] is T1, Amine oxidase [flavin-containing] A (Homo sapiens, UniProt P21397).
T1 sequence (P21397 whole entry): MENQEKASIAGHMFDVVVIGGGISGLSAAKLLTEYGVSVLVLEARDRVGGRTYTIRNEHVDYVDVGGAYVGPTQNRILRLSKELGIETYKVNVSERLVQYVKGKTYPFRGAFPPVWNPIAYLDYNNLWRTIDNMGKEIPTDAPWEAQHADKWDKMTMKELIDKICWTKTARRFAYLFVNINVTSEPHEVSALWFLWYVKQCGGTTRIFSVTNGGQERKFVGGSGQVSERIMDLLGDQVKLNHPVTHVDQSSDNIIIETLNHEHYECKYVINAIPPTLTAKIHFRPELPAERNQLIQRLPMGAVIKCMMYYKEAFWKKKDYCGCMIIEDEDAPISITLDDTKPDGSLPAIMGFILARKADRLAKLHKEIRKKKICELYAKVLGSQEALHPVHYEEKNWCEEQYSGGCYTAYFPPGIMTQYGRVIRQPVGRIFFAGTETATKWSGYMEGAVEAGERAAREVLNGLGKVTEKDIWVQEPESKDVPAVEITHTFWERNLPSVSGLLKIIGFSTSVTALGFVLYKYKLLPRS
Put plainly: Inhibition of recombinant MAO-A (unknown origin) at 20 uM preincubated for 30 mins followed substrate addition by Amplex Red reagent based fluorescence analysis relative to control. Put shortly: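 Recombinant MAO enzyme preincubated with compound 30 min at 37 °C; substrate, HRP and Amplex Red working solution then added; H2O2 formation read at 37 °C by fluorescence, ex 545/em 590 nm. Screening at 20 μM as % inhibition versus control; IC50 only for compounds above 50% inhibition at 20 μM; triplicate (n = 3).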

For series [2], the target named is Amyloid-beta precursor protein (Homo sapiens) (UniProt P05067). Description: Inhibition of self-induced amyloid beta (1 to 42 residues) (unknown origin) aggregation at 20 uM incubated at 24 hrs by fluorimetry-based thioflavin T assay. Put shortly:
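Aβ1-42 pretreated with HFIP (1 mg mL−1) and dried, then incubated with compound (20 μM) at 37 °C for 24 h; an aliquot transferred and incubated further to 48 h. Glycine–NaOH buffer pH 8.0 with 5 μM ThT added; fluorescence read at 440–485 nm. % inhibition calculated against the Aβ-only control taken as 0%.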

The target of series [3] is Cholinesterase (Homo sapiens, UniProt P06276). Description: Inhibition of recombinant BuChE (unknown origin) using BTCI as substrate preincubated for 30 mins followed by substrate addition by TECAN multiplate reader analysis. Put shortly:
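Ellman method as for AChE, using butyrylcholinesterase with BTCI as substrate. Enzyme and compound preincubated 30 min at 37 °C in a CO2 incubator, then DTNB and BTCI added; absorbance read at 417 nm. Screening at 20 μM as % inhibition; IC50 for compounds exceeding 50% inhibition at 20 μM. Triplicate.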

Series [4] concerns the target Amyloid-beta precursor protein (Homo sapiens) (UniProt P05067). Put plainly: Inhibition of self-induced amyloid beta (1 to 42 residues) (unknown origin) aggregation assessed as reduction in fibrils formation measured after 72 hrs by FE-SEM analysis. In a few lines:
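HFIP-pretreated Aβ1-42 incubated with or without inhibitor for 72 h; samples placed on carbon-coated copper grids, dried 1 h at 37 °C, imaged by FE-SEM. Glycine–NaOH buffer served as blank and Aβ alone as control.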

For series [5], the target named is T2, Acetylcholinesterase (Homo sapiens, UniProt P22303). Description: Reversible inhibition of AChE (unknown origin) assessed as residual activity at 1 times IC50 incubated for 30 mins by dilution method relative to control. Put shortly:
(§1)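 Samples then diluted 100-fold with substrate, giving final inhibitor levels of 0.1× and 1× IC50. Recovered activity measured relative to control; triplicate.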

For series [6], the target named is T2, Acetylcholinesterase. Put plainly: Reversible inhibition of AChE (unknown origin) assessed as residual activity at 0.1 times IC50 incubated for 30 mins by dilution method relative to control. Put shortly: as §1
The target of series [7] is T3, Amine oxidase [flavin-containing] B (Homo sapiens, UniProt P27338).
T3 sequence (P27338 whole entry): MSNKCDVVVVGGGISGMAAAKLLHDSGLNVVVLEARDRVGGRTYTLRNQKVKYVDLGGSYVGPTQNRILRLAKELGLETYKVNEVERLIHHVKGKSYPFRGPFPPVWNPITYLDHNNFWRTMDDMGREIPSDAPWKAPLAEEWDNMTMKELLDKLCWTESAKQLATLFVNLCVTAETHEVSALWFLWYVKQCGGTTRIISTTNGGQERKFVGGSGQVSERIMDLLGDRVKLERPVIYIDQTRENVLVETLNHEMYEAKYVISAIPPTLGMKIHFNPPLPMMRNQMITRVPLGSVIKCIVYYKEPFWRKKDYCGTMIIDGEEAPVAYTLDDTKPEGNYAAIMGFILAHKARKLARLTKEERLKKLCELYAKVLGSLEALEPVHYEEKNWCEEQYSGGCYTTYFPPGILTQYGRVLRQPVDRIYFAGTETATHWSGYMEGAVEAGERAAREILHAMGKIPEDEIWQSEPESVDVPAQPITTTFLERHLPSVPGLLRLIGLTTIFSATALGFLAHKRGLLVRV
Description: Reversible inhibition of MAO-B (unknown origin) assessed as residual activity at 10 times IC50 incubated for 30 mins by dilution method relative to control. The conditions noted are these: 0.5 h.

Series [8] concerns SH-SY5Y. Description: Cytotoxicity against human SH-SY5Y cells assessed as cell viability at 1 uM by MTT assay relative to control. The note with it: read-out: Activity. The format is functional. In a few lines: (§2)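 SH-SY5Y cells (DMEM/F-12 with 10% FBS, 1% horse serum, 1% penicillin) preincubated 24 h with compound at 1, 5 or 25 μM; MTT converted to formazan, solubilised in DMSO, absorbance read at 595 nm; viability expressed as percentage of untreated control.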

Series [9] deals with SH-SY5Y. Description: Cytotoxicity against human SH-SY5Y cells assessed as cell viability at 25 uM by MTT assay relative to control. The format is functional. The conditions noted are these: read-out: Activity. Put shortly: as §2
Background: Tetrazolium dyes change colour on reduction, which living cells bring about.

In series [10] the test system is SH-SY5Y. Description: Inhibition of ROS production in human SH-SY5Y cells assessed as intracellular ROS level at 1 uM incubated for 24 hrs by DCF-DA staining based fluorescence analysis relative to control. The class given is functional. In a few lines:
(§3)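 Cultured SH-SY5Y cells exposed to compound (1, 5, 25 μM) for 24 h; intracellular ROS detected with DCF-DA, which is converted to fluorescent 2,7-DCF, read at ex 478/em 518 nm. Inhibition is expressed relative to control. Mean ± SD of triplicate or more independent experiments.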

Series [11] relates to SH-SY5Y. Description: Inhibition of ROS production in human SH-SY5Y cells assessed as intracellular ROS level at 25 uM incubated for 24 hrs by DCF-DA staining based fluorescence analysis relative to control. The format is functional. Put shortly: as §3
Series [12] relates to SH-SY5Y. Put plainly: Neuroprotective activity against 6-OHDA-induced cytotoxicity in human SH-SY5Y cells assessed as cell viability at 5 uM incubated for 24 hrs followed by exposure to 6-OHDA by MTT assay relative to control. The format is functional. The note with it: read-out: Activity. Put shortly:
(§4)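 SH-SY5Y cells treated with compound (1, 5, 25 μM) and challenged with 6-OHDA; cultured 24 h at 37 °C under humidified 5% CO2. Viability measured by MTT as formazan absorbance at 594 nm and expressed relative to control.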

Series [13] deals with SH-SY5Y. Put plainly: Neuroprotective activity against 6-OHDA-induced cytotoxicity in human SH-SY5Y cells assessed as cell viability at 25 uM incubated for 24 hrs followed by exposure to 6-OHDA by MTT assay relative to control. The class given is functional. The conditions noted are these: read-out: Activity. In a few lines: as §4

Active and inactive are the calls of the source. No cut-off for these calls is given here.

Sequence of Amyloid-beta precursor protein (Homo sapiens) (P05067 whole entry, the tested form may be a part): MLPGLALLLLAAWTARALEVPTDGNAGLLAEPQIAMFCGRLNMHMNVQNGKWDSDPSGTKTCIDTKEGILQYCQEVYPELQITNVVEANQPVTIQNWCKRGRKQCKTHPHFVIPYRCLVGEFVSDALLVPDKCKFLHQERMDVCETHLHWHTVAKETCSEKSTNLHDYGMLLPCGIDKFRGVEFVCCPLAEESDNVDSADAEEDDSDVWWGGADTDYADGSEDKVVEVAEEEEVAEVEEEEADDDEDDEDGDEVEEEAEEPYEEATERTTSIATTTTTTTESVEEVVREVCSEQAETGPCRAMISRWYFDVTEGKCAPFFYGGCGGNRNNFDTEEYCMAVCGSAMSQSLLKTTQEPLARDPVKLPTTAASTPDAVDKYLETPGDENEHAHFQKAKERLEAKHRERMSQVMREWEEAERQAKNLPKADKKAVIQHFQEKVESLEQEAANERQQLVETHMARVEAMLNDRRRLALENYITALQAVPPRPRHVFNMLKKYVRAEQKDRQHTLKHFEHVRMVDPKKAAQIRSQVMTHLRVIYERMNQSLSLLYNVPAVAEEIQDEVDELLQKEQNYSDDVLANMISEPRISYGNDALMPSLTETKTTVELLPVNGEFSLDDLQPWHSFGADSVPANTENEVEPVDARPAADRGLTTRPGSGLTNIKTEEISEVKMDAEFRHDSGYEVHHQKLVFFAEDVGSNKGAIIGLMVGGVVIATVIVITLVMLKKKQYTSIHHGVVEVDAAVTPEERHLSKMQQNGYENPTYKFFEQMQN
T2 sequence (P22303 whole entry): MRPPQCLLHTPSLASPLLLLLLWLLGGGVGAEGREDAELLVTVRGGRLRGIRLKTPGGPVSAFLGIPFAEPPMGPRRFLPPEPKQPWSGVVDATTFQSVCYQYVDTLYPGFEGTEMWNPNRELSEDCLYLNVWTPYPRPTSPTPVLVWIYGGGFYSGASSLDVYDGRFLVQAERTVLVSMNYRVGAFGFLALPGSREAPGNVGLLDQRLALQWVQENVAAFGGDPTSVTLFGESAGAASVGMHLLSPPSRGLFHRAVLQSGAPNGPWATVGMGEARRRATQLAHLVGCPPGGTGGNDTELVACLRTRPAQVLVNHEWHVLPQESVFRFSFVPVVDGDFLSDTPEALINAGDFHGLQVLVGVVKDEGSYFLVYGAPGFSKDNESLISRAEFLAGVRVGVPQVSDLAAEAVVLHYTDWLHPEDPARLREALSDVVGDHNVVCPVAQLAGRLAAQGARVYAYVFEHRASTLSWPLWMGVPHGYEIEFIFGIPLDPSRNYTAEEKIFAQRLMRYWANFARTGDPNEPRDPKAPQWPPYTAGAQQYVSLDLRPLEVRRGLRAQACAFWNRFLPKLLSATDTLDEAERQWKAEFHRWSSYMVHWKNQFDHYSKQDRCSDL
Sequence of Cholinesterase (P06276 whole entry): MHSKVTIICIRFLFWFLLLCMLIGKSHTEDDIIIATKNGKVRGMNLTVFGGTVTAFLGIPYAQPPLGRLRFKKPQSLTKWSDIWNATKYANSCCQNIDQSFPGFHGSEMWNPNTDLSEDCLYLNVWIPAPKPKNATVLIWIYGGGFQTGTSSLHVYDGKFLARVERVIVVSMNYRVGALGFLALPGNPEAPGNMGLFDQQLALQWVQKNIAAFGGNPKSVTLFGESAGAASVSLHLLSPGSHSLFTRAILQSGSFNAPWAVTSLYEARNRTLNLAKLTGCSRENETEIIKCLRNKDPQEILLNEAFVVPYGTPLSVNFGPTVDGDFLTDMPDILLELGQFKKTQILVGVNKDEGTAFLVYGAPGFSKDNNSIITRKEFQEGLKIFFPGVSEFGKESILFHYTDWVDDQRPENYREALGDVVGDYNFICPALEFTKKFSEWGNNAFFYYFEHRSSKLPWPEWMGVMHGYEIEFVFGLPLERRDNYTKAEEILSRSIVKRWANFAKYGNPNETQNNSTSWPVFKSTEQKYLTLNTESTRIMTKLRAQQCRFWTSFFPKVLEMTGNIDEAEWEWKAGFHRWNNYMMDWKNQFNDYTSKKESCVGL

Regarding `C#CCCCOc1ccc(-c2cc(=O)c3ccccc3o2)cc1CN1CCCCC1`, the inhibition at 20 µM in series [1] came out at 0.23%. The molecule also displayed an inhibition in [2] of 22.1%. The half-maximal inhibitory concentration (IC50) in series [3] worked out at 11 µM. For the same molecule, in series [4], the inhibition entry was “Active”. Further, the Activity is 44.9% in [5], 60.6% in series [6] and 27.8% in [7]. Moreover, in series [8], the viability at 1 µM worked out at 99.6%. In addition, the values for the viability at 25 µM in series [9] and in series [13] were 88.3% and 44.1%, respectively. In series [10], the inhibition at 1 µM came to 65.7%. Moreover, the inhibition at 25 µM in series [11] was determined as 34.8%. In [12], the viability at 5 µM is 42.9%.

Usually inhibition stands for how much of the control response was suppressed. The IC50 is the concentration needed to halve the response being measured.
